# Entries after “also recorded” stand apart in the source; their conditions may differ. *: point of attachment. FITC = O=C1OC2(c3ccc(O)cc3Oc3cc(O)ccc32)c2ccc(NC(=S)*)cc21; Biotin = O=C1N[C@H]2[C@H](CS[C@H]2CCCCC(=O)*)N1; Ahx = NCCCCCC(=O)O
# Columns and labels:
# Type in all cases: cell-based, Chinese hamster
# [1] = system: pgs A-745 cells; assay: Cellular uptake of peptide-horseradish peroxidase; conditions: pgs A-745 cells lacking surface GAGs; 240 ng/ml complex, 30 min, 37°C; TMB substrate, 405 nm; n=3
# [2] = system: wild-type CHO K1 cells; assay: Cellular uptake of FITC-labeled peptides, flow cytometry and confocal microscopy; conditions: as stated in the abstract; cell type not stated
# Procedure, shortened: (§1)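 CHO K1 wild-type and GAG-deficient mutants were grown in DMEM/F12 with 10% FBS at 37 °C. At ~75% confluence (48 h after seeding), cells were exposed to 20 μM FITC-labelled peptide for 2 h at 37 °C, then trypsinised, washed and analysed by flow cytometry. Dead cells (7-AAD-positive) were gated out, ≥5,000 events were collected and uptake was expressed relative to wild-type. Confocal imaging used a ~0.40 micron mid Z-section. Triplicates, mean ± S.D., t test.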
# [3] = system: pgs D-677 cells (heparan sulfate-defective CHO K1 mutant); assay: as above; conditions: deduced from uptake in pgs D-677 versus wt CHO K1; 20 μM, 2 h, 37°C
# Procedure, shortened: as §1
# [4] = system: pgs F-17 cells (2-O-sulfation-defective CHO K1 mutant); assay: Cellular uptake of FITC-labeled peptides, flow cytometry; conditions: 20 μM FITC-labeled peptide, 2 h, 37°C
# Procedure, shortened: (§2)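 Mutant and wild-type CHO K1 cells were seeded 48 h before use and treated at ~75% confluence with 20 μM FITC-labelled peptide in DMEM/F12 for 2 h at 37 °C. Cells were washed, trypsinised for 5 min and resuspended at 2×10⁶ cells/ml. 7-AAD (0.5 ng/μl final) excluded dead cells. Fluorescence was read with 488-nm excitation on ≥5,000 live events and compared with wild-type. Triplicates, mean ± S.D.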
# [5] = system: pgs C-605 cells (sulfate transporter-defective CHO K1 mutant); assay: as above; conditions: 20 μM FITC-labeled peptide, 2 h, 37°C
# Procedure, shortened: as §2
substance,measurement,setting,value
{Biotin-Ahx}-KKGFYKKKQCRPSKGRKRGFCWAVDKYG-NH2 (cysteine pairing not given here) [KG-28],Uptake of complex into cells (peroxidase activity of cell extracts),[1],abolished
{FITC-Ahx}-KKGFYKKK-NH2 [KK-8],Uptake activity retained within KW-22 (abstract),[2],no uptake activity
{FITC-Ahx}-KKGFYKKKQCRPSKGRKRGFCW-NH2 (cysteine pairing not given here) [KW-22],Contribution of heparan sulfate to total uptake,[3],~ 38%
same,Cellular uptake compared with wt CHO K1,[4],comparable to that in wt cells; also recorded: barely affected
same,Cellular fluorescence (uptake) compared with wt CHO K1,[5],comparable with that of the wt cells

# From publication PMC3941648 (Protein and peptide letters, 2014)
